This note sets out measurements from ChEMBL document CHEMBL1671761, “Preclinical characterization of BI 201335, a C-terminal carboxylic acid inhibitor of the hepatitis C virus NS3-NS4A protease” (Antimicrob Agents Chemother, 2010).

As usually defined, the IC50 is the concentration at which inhibition is half-maximal. Read a low IC50 as inhibition by little substance. The term CC50 denotes the concentration that lowers cell viability or growth by half. Low readings indicate greater toxicity to the cells, high ones lower toxicity to the cells. The term EC50 denotes the concentration needed to bring the measured effect to its halfway point.

The structures appear in SMILES notation.

Data set [1] in a line: Inhibition of HCV 1a NS3/4A protease. More on the design: species or system Hepatitis C virus subtype 1a. Particulars: read-out: Ki(app). In a few lines: (§1)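 Substrate was 5 μM anthranilyl-DDIVPAbu[C(O)-O]AMY(3-NO2)TW-OH in 50 mM Tris pH 8.0, 0.25 M citrate, 0.01% dodecylmaltoside, 1 mM TCEP, 5% DMSO. Run at 23°C for 60-70 min, stopped with MES pH 5.8, read by product fluorescence. IC50 converted to apparent Ki via IC50=Ki(1+[S]/Km). Mean ± SD, ≥3 experiments.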

Data set [2] relates to Hepatitis C virus. As to the kind of experiment: Inhibition of HCV 1b NS3/4A protease. Particulars: read-out: Ki(app). More on the design: species or system Hepatitis C virus subtype 1b. The procedure, abridged:
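Full-length NS3 coexpressed with the 54-residue NS4A, 0.5 nM (2.5 nM for genotype 1a). Substrate was 5 μM anthranilyl-DDIVPAbu[C(O)-O]AMY(3-NO2)TW-OH in 50 mM Tris pH 8.0, 0.25 M citrate, 0.01% dodecylmaltoside, 1 mM TCEP, 5% DMSO. Run at 23°C for 60-70 min, stopped with MES pH 5.8, read by product fluorescence. IC50 converted to apparent Ki via IC50=Ki(1+[S]/Km). Mean ± SD, ≥3 experiments.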

A short description of data set [3]: Inhibition of HCV 2a NS3/4A protease. Also on record: species or system Hepatitis C virus subtype 2a. Particulars: read-out: Ki(app). In a few lines: as §1
A short description of data set [4]: Inhibition of HCV 2b NS3/4A protease. More on the design: species or system Hepatitis C virus subtype 2b. Particulars: read-out: Ki(app). The procedure, abridged: as §1
The nature of data set [5]: Inhibition of HCV 3a NS3/4A protease. Also on record: species or system Hepatitis C virus subtype 3a. Particulars: read-out: Ki(app). In a few lines: as §1
Data set [6] is described as follows: Inhibition of HCV 4a NS3/4A protease. Also on record: species or system Hepatitis C virus subtype 4a. Particulars: read-out: Ki(app). The procedure, abridged:
as §1

The nature of data set [7]: Inhibition of HCV 6a NS3/4A protease. Also on record: species or system Hepatitis C virus subtype 6a. Particulars: read-out: Ki(app). In a few lines: as §1
The next data set concerns the target Neutrophil elastase (Homo sapiens, UniProt P08246). As to the kind of experiment: Inhibition of human leukocyte elastase after 60 mins fluorescence assay.
For another data set, the target named is Cathepsin B (Homo sapiens, UniProt P07858). As to the kind of experiment: Inhibition of human CatB after 60 mins fluorescence assay.
Data set [8] is described as follows: Binding affinity to HCV 5a NS3/4A protease. Also on record: species or system Hepatitis C virus subtype 5a. Particulars: read-out: Ki(app). The procedure, abridged: as §1
A further data set relates to Huh-7. The data set can be described thus: Cytotoxicity activity against human HuH7 cells by MTT assay. Format: functional. In a few lines:
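MTT assay in proliferating Huh-7 cells exposed 72 h to serial inhibitor dilutions; formazan read at 570 nm. CC50 taken from percent inhibition.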
(In general: Tetrazolium dyes change colour on reduction, which living cells bring about.)

The subject of data set [9] is Hepatitis C virus. As to the kind of experiment: Antiviral activity against HCV 1a infected in Huh7 cells assessed as inhibition of viral replication after 72 hrs by RT-PCR. It is filed as functional, organism-based, Hepacivirus hominis. Particulars: subtype 1a, Huh-7, 72 h. The procedure, abridged:
(§2)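 Huh-7-derived subgenomic replicon cells of genotype 1a or 1b, grown in DMEM/10% FBS with G418. Replicon RNA was quantified by TaqMan real-time RT-PCR against an in vitro-transcribed RNA standard curve and normalized to total RNA (RiboGreen).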

Data set [10] is described as follows: Apparent permeability from apical to basolateral side in human Caco2 cells. Particulars: Caco-2, read-out: permeability. It is filed as ADME, cell-based. The procedure, abridged: (§3)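 Caco-2 monolayers were differentiated 23-25 days on Transwell inserts. After 30 min at 37°C, compound was added to the donor side (apical for A-to-B, basolateral for B-to-A). Receiver sampled at 0, 1, 2, 3 h; analysed by HPLC.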
(Passage across Caco-2 layers is used to estimate intestinal permeability.)

Data set [11] is described as follows: Apparent permeability from basolateral to apical side in human Caco2 cells. Format: ADME, cell-based. Particulars: Caco-2, read-out: permeability. The procedure, abridged: as §3
The test system of data set [12] is Hepatitis C virus. The data set can be described thus: Antiviral activity against HCV 1b infected in Huh7 cells assessed as inhibition of viral replication after 72 hrs by RT-PCR. Particulars: genotype 1b, Huh-7, 72 h. Format: functional, organism-based, Hepacivirus hominis. In a few lines:
as §2

The nature of data set [13]: Clearance in human liver microsomes. Particulars: read-out: QH. It is filed as ADME, Microsome. The procedure, abridged:
(§4)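 Male liver microsomes (Sprague-Dawley rat, beagle dog, human, rhesus monkey) at 1 mg microsomal protein in 1 ml of 0.066 M Tris pH 7.4 with 2.5 mM NADPH. Initial compound concentration was 2 μM. Incubations ran at 37°C and were started with NADPH. Samples were taken at 0, 10 and 20 min and quenched with an equal volume of 1:1 acetonitrile-methanol. Supernatants were analysed by HPLC and clearance calculated by the Obach method.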
(In general: Liver microsomes are vesicles of endoplasmic reticulum, rich in cytochrome P450 enzymes.)

A short description of data set [14]: Clearance in Sprague-Dawley rat liver microsomes. It is filed as ADME, Microsome. Particulars: read-out: QH. In a few lines:
as §4

Chain of Neutrophil elastase (P08246 whole entry): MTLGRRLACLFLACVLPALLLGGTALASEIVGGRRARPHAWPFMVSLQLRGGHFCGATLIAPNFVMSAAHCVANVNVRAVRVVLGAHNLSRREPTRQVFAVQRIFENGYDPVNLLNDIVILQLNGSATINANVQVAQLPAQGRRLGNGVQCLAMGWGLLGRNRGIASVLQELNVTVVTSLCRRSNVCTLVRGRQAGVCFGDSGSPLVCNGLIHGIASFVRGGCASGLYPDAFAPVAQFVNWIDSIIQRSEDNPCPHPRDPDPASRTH

Consider `CC(C)(C)NC(=O)N[C@H](C(=O)N1C[C@H]2[C@@H]([C@H]1C(=O)NC(CC1CCC1)C(=O)C(N)=O)C2(C)C)C(C)(C)C` (stereo partly specified) [BOCEPREVIR], for which the Ki in data set [1] came out at 1.1 nM; in the data set with Hepatitis C virus [2], 2 nM; in data set [3], 7.3 nM; in [4], 28 nM; in data set [5], 23 nM; in data set [6] it was 8.6 nM. Besides, the Ki in [7] was 2.3 nM; in data set [8], 18 nM. In addition, the figures for the IC50 against Neutrophil elastase and against Cathepsin B were 17000 nM and 6200 nM, respectively. The molecule also came in with a half-maximal cytotoxic concentration (CC50) with Huh-7 above 70000 nM. Also, the EC50 in the data set with Hepatitis C virus [9] stood at 550 nM. The Papp A→B in data set [10] worked out at 0.6 ×10⁻⁶ cm/s. Moreover, the Papp B→A in data set [11] was determined as 23 ×10⁻⁶ cm/s.

As to `CCC[C@H](NC(=O)[C@@H]1[C@H]2CCC[C@H]2CN1C(=O)[C@@H](NC(=O)[C@@H](NC(=O)c1cnccn1)C1CCCCC1)C(C)(C)C)C(=O)C(=O)NC1CC1`, the Ki amounted to 3.2 nM in data set [1]; 4.4 nM with Hepatitis C virus [2]; 15 nM in [3]; 73 nM in data set [4]; 160 nM in data set [5]; 50 nM in data set [6]. For the same molecule, the values for the Ki in data set [7] and in data set [8] were 4.5 nM and 110 nM, respectively. Also, the values for the concentration for half-maximal inhibition (IC50) against Neutrophil elastase and on Cathepsin B were 680 nM and 2300 nM, respectively. In the data set with Huh-7, this molecule registered a half-maximal cytotoxic concentration (CC50) of 37000 nM. Moreover, the concentration giving a half-maximal response (EC50) came to 700 nM in the data set with Hepatitis C virus [9] and 540 nM in the data set on Hepatitis C virus [12]. Besides, the Papp A→B in data set [10] is 4.1 ×10⁻⁶ cm/s. In addition, in [11], the Papp B→A worked out at 23 ×10⁻⁶ cm/s. Further, the hepatic extraction ratio came out at 0.64 in [13] and 0.41 in data set [14].
